The values below come from PubChem BioAssay.

A short description of assay [1]: SK-BR-3 cell growth inhibitors, pilot screen, 24 h, human (AID 572;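 active means viability at or below 10% of carrier control in both of two separate runs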;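 further: compound exposure lasted between 18 and 24 h rather than exactly 24 h; 100% = carrier-treated control wells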). Particulars: SK-BR-3 viability, CellTiter-Glo luminescence, at 10 µM, stronger effect = lower value. (ATP-based viability assays read luminescence as a measure of living cells.)
Assay [2] can be described thus: HUVEC growth inhibition – cell-based, human, primary screen (AID 575;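 active means viability at or below 30% in both replicate assays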;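 further: 100% = median of untreated cell wells with 0.1% DMSO on each plate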). Particulars: HUVEC proliferation, CellTiter-Glo luminescence, 72 h; at 10 µM; stronger effect = lower value. The essentials:
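system = HUVEC primary cells | amount = 1250 cells/well | buffer or medium = supplemented EBM, 2% fetal bovine serum | dosing = single-point 10 µM, DMSO 0.1% final | times = 72 h compound incubation | detection = CTG luminescence | read-out = % viability relative to median vehicle-well signal on each plate | control set = vehicle and MePR control wells | format = collagen-coated 384-well format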

Assay [3] can be described thus: growth inhibitors of H69AR lung tumor, primary screen, human, duplicate replicates (AID 580;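 active means viability at or under a set limit in both replicates, limit being median viability minus 3 SD, cut at about 48% in these data, passing the limit was not always enough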;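 further: 100% = mean luminescence of untreated wells and 0% = no signal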). Particulars: H69AR lung tumor cells viability, ATP luminescence, 72 h; at 10 µM; stronger effect = lower value.
Assay [4] is described as follows: reversal of MRP1-mediated doxorubicin resistance, pilot screen, H69AR cells, doxorubicin co-treatment (AID 601;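 active means viability loss from added drug above about 55%, and viability with drug at most 40%, in both replicates, limit read from the data, passing the limit was not always enough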). Particulars: CellTiter-Glo, 72 h, at 10 µM; for differential viability (reversal): stronger effect = higher value.
Assay [5] is described as follows: 384-well plate pilot, post-Golgi transport modulator project, inhibition of yeast transport mutant growth (AID 636; in the data active means inhibition above about 31%). As to conditions: absorbance 615 nm, about 18 h, stronger effect = higher value.
Assay [6] is described as follows: growth suppression of yeast trafficking mutant, preliminary HTS, modulators of trafficking downstream of Golgi apparatus project, 1536-format plate, OD 615 nm (AID 637). As to conditions: yeast transport mutant growth, absorbance 615 nm, 18 h; stronger effect = higher value.
[7] abbreviates: H69AR cells + 2 uM doxorubicin, measured here: viability with 2 uM doxorubicin, stronger effect = lower value.
[8] abbreviates: H69AR cells, compound alone cytotoxicity.

Activity calls are given as the source filed them. Unless noted, no stated cut-off is given here; in the data, active means inhibition above about 30%; inactive means the rest.

The viability is a read-out of living cells in per cent, often relative to untreated cells. The inhibition is the drop in the measured response relative to a control, in per cent. Regarding `Cc1cc(NC(=O)C(C)(C)C)no1`, the viability in assay [1] is 82% (inactive); in assay [2], 92.7% (inactive); in assay [3], 99.2% (inactive); in assay [4] (setting [7]), 83.3%; in assay [4] (setting [8]), 99.2%. In assay [4] (H69AR cells + 2 uM doxorubicin), the differential viability (reversal) was 16% (inactive). The inhibition in assay [5] was -1.2% (inactive); in assay [6], -0.73% (inactive).
In the case of `CN(C)CCCC1(c2ccc(F)cc2)OCc2cc(C#N)ccc21` (stereo not drawn), the viability in assay [1] is 79% (inactive); in assay [2], 73.3% (inactive); in assay [3], 103% (inactive); in assay [4] (setting [7]), 85.7%; in assay [4] (setting [8]), 103%. In addition, the differential viability (reversal) in assay [4] (H69AR cells + 2 uM doxorubicin) was 17.6% (inactive). In addition, the inhibition in assay [5] was -1.56% (inactive); in assay [6], -2.5% (inactive).
On to `Cc1c2cnn(CC(=O)N3CCN(c4ncccn4)CC3)c(=O)c2c(C)n1Cc1ccc(F)cc1`, for which the viability was 99% (inactive) in assay [1]; 106% (inactive) in assay [2]; 99.5% (inactive) in assay [3]; 97.2% in assay [4] (setting [7]); 99.5% in assay [4] (setting [8]). For the same compound, the differential viability (reversal) in assay [4] (H69AR cells + 2 uM doxorubicin) is 2.37% (inactive). Moreover, the results for the inhibition in assay [5] and in assay [6] were 5.14% (inactive) and -4.73% (inactive), respectively.
For the compound `COC(=O)Cn1c(CCS(=O)(=O)c2ccc(C)cc2)nc2ccccc21`, the viability is 99% (inactive) in assay [1]; 96.5% (inactive) in assay [2]; 76.4% (inactive) in assay [3]; 69.8% in assay [4] (setting [7]); 76.4% in assay [4] (setting [8]). For the same compound, the differential viability (reversal) in assay [4] (H69AR cells + 2 uM doxorubicin) was 6.58% (inactive). For the same compound, the inhibition was -0.91% (inactive) in assay [5] and -1.64% (inactive) in assay [6].
As for `COc1ccccc1N1CCN(c2cc(N3CCCC3)nc(C)n2)CC1`, the viability in assay [1] was 75% (inactive); in assay [2], 91.8% (inactive); in assay [3] it was 87.8% (inactive); in assay [4] (setting [7]), 91.6%; in assay [4] (setting [8]) it was 87.8%. Also, the differential viability (reversal) in assay [4] (H69AR cells + 2 uM doxorubicin) is -3.8% (inactive). The inhibition in assay [5] is -2.6% (inactive); in assay [6], -2% (inactive).
As for `NS(=O)(=O)c1cc2c(cc1C(F)(F)F)NCNS2(=O)=O`, the viability in assay [1] is 100% (inactive); in assay [2], 91% (inactive); in assay [3], 109% (inactive); in assay [4] (setting [7]) it was 101%; in assay [4] (setting [8]), 109%. Moreover, in assay [4] (H69AR cells + 2 uM doxorubicin), the differential viability (reversal) was 8.31% (inactive). The inhibition was 1.17% (inactive) in assay [5] and 3.33% (inactive) in assay [6].
As to `O=C(CSc1nnc(-c2ccccc2Br)o1)Nc1cccc2ccccc12`, the viability in assay [1] is 89% (inactive); in assay [2], 101% (inactive); in assay [3] it was 105% (inactive); in assay [4] (setting [7]) it was 81.2%; in assay [4] (setting [8]), 105%. In addition, the differential viability (reversal) in assay [4] (H69AR cells + 2 uM doxorubicin) was 24.2% (inactive). Moreover, the inhibition in assay [5] was 0.39% (inactive); in assay [6], -4.43% (inactive).
Consider `Cc1cc(C)cc(C(=O)N2CCC(C(N)=O)CC2)c1`, for which the viability in assay [1] is 91% (inactive); in assay [2] it was 105% (inactive); in assay [3] it was 97.2% (inactive); in assay [4] (setting [7]), 87.5%; in assay [4] (setting [8]), 97.2%. In addition, the differential viability (reversal) in assay [4] (H69AR cells + 2 uM doxorubicin) was 9.71% (inactive). The inhibition in assay [5] was -8.78% (inactive); in assay [6] it was 0% (inactive).
Turning to `Cc1csc(NC(=O)c2ccoc2C)n1`, the viability was 103% (inactive) in assay [1]; 84.6% (inactive) in assay [2]; 86.3% (inactive) in assay [3]; 91.8% in assay [4] (setting [7]); 86.3% in assay [4] (setting [8]). In addition, in assay [4] (H69AR cells + 2 uM doxorubicin), the differential viability (reversal) was -5.44% (inactive). For the same compound, the inhibition in assay [5] is -4.66% (inactive); in assay [6], -8.39% (inactive).
Regarding `COC(=O)C1(C)NC(c2cccs2)C2C(=O)N(c3ccccc3F)C(=O)C21` (stereo not drawn), the viability in assay [1] is 80% (inactive); in assay [2], 96.3% (inactive); in assay [3] it was 99.3% (inactive); in assay [4] (setting [7]) it was 94.4%; in assay [4] (setting [8]), 99.3%. In addition, the differential viability (reversal) in assay [4] (H69AR cells + 2 uM doxorubicin) was 4.93% (inactive). Further, the inhibition in assay [5] is -0.27% (inactive); in assay [6], -0.48% (inactive).
For `COc1cccc(OCc2nnc(SCC(=O)OCc3ccccc3)o2)c1`, the viability was 101% (inactive) in assay [1]; 108% (inactive) in assay [2]; 97% (inactive) in assay [3]; 91.2% in assay [4] (setting [7]); 97% in assay [4] (setting [8]). Besides, the differential viability (reversal) in assay [4] (H69AR cells + 2 uM doxorubicin) was 5.81% (inactive). In addition, the inhibition in assay [5] was -6.93% (inactive); in assay [6], -3.09% (inactive).
With `O=C(Nc1ncnc2sc3c(c12)CCC3)c1ccco1`, the viability in assay [1] was 81% (inactive); in assay [2], 94% (inactive); in assay [3] it was 80.1% (inactive); in assay [4] (setting [7]), 83%; in assay [4] (setting [8]), 80.1%. Moreover, the differential viability (reversal) in assay [4] (H69AR cells + 2 uM doxorubicin) is -2.91% (inactive). Besides, the values for the inhibition in assay [5] and in assay [6] were -4.73% (inactive) and 0.55% (inactive), respectively.
As to `NS(=O)(=O)c1ccc(NC(=O)CSc2nnc(Cc3cccs3)n2-c2ccccc2)cc1`, the viability in assay [1] is 57% (inactive); in assay [2], 93.6% (inactive); in assay [3], 93.3% (inactive); in assay [4] (setting [7]), 89.2%; in assay [4] (setting [8]), 93.3%. Further, the differential viability (reversal) in assay [4] (H69AR cells + 2 uM doxorubicin) is 4.08% (inactive). Also, the inhibition in assay [5] is -7.53% (inactive); in assay [6], 2.18% (inactive).
Regarding `CC(=O)OCC(=O)[C@@]12OC(C)(C)O[C@@H]1C[C@H]1[C@@H]3C[C@H](F)C4=CC(=O)C=C[C@]4(C)[C@@]3(F)[C@@H](O)C[C@@]12C`, the viability in assay [1] is 104% (inactive); in assay [2] it was 62.1% (inactive); in assay [3] it was 106% (inactive); in assay [4] (setting [7]) it was 104%; in assay [4] (setting [8]), 106%. Moreover, in assay [4] (H69AR cells + 2 uM doxorubicin), the differential viability (reversal) is 2.31% (inactive). For the same compound, the inhibition was 0.65% (inactive) in assay [5] and -1.83% (inactive) in assay [6].
With `Cc1cc(NC(=O)CCCC(=O)Nc2ccc(F)cc2)no1`, the viability in assay [1] was 101% (inactive); in assay [2], 96.8% (inactive); in assay [3] it was 97% (inactive); in assay [4] (setting [7]), 97.5%; in assay [4] (setting [8]) it was 97%. Further, in assay [4] (H69AR cells + 2 uM doxorubicin), the differential viability (reversal) was -0.445% (inactive). Also, the inhibition in assay [5] is -1.56% (inactive); in assay [6] it was -1.48% (inactive).
Consider `CCc1nnc(NC(=O)CSc2nnc(-c3cc4ccccc4cc3O)n2CC)s1`, for which the viability is 84% (inactive) in assay [1]; 78.4% (inactive) in assay [2]; 90.1% (inactive) in assay [3]; 89.1% in assay [4] (setting [7]); 90.1% in assay [4] (setting [8]). For the same compound, the differential viability (reversal) in assay [4] (H69AR cells + 2 uM doxorubicin) was 1.08% (inactive). Besides, the inhibition in assay [5] was -1.95% (inactive); in assay [6], -3.28% (inactive).
